Columns and labels:
Format in all cases: cell-based
[1] = biological target: T1, Glutamate NMDA receptor; Grin1/Grin2b (Rattus norvegicus) (UniProt P35439+Q00960); experiment: Positive allosteric modulation of recombinant rat GluN1alpha/GluN2B receptor expressed in HEK293 cells assessed as potentiation of glutamate-induced current response at 1 to 100 uM at holding potential -60mV by whole cell voltage clamp method relative to control
How it was run: (§1)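 HEK293 cells transfected with GluN1-1a, the GluN2 subunit and GFP. Whole-cell voltage clamp at -60 mV, series resistance <10 MΩ, 80-90% compensation, room temperature (21–25 °C). Compound is co-applied with 1 µM glutamate by multibarrel fast perfusion (exchange ~10 ms). DMSO is held at 1% in all test and control solutions. Readout is % potentiation of the glutamate-evoked current.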

[2] = biological target: Glutamate NMDA receptor; Grin1/Grin2b (Rattus norvegicus, UniProt P35439+Q00960); experiment: Positive allosteric modulation of recombinant rat GluN1alpha/GluN2B receptor expressed in HEK293 cells assessed as potentiation of glutamate-induced current response at holding potential -60mV by whole cell voltage clamp method
How it was run: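 HEK293 cells transfected with GluN1-1a, GluN2A, 2B, 2C or 2D and GFP cDNA. Whole-cell voltage clamp at -60 mV, 21–25 °C, series resistance <10 MΩ compensated 80–90%. Compound co-applied with 1 µM glutamate by fast multibarrel perfusion. DMSO 1% in all solutions. At least four cells per point.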

[3] = biological target: T1, Glutamate NMDA receptor; Grin1/Grin2b (Rattus norvegicus); experiment: Positive allosteric modulation of recombinant rat GluN1alpha/GluN2B receptor expressed in HEK293 cells assessed as potentiation of glutamate-induced current response at 0.3 to 300 uM at holding potential -60mV by whole cell voltage clamp method relative to control; how it was run: as §1
[4] = biological target: T1, Glutamate NMDA receptor; Grin1/Grin2b (Rattus norvegicus); experiment: Positive allosteric modulation of recombinant rat GluN1alpha/GluN2B receptor expressed in HEK293 cells assessed as potentiation of glutamate-induced current response at 100 uM at holding potential -60mV by whole cell voltage clamp method relative to control; how it was run: as §1
[5] = biological target: Glutamate NMDA receptor; Grin1/Grin2a (Rattus norvegicus) (UniProt P35439+Q00959); experiment: Positive allosteric modulation of recombinant rat GluN1alpha/GluN2A receptor expressed in HEK293 cells assessed as potentiation of glutamate-induced current response at 100 uM at holding potential -60mV by whole cell voltage clamp method relative to control; how it was run: as §1
[6] = biological target: Glutamate NMDA receptor; Grin1/Grin2c (Rattus norvegicus) (UniProt P35439+Q00961); experiment: Positive allosteric modulation of recombinant rat GluN1alpha/GluN2C receptor expressed in HEK293 cells assessed as potentiation of glutamate-induced current response at 100 uM at holding potential -60mV by whole cell voltage clamp method relative to control; how it was run: as §1
[7] = biological target: Ionotropic glutamate receptor NMDA 1/2D (Rattus norvegicus) (UniProt P35439+Q62645); experiment: Positive allosteric modulation of recombinant rat GluN1alpha/GluN2D receptor expressed in HEK293 cells assessed as potentiation of glutamate-induced current response at 100 uM at holding potential -60mV by whole cell voltage clamp method relative to control; how it was run: as §1
[8] = biological target: T1, Glutamate NMDA receptor; Grin1/Grin2b (Rattus norvegicus); experiment: Positive allosteric modulation of recombinant rat GluN1alpha/GluN2B receptor expressed in HEK293 cells assessed as potentiation of glutamate-induced current response at 1 to 300 uM at holding potential -60mV by whole cell voltage clamp method relative to control

Structure (SMILES) | Emax [1] [%] | EC50 [2] [µM] | Emax [3] [%] | also measured
C[C@]12CC[C@H](OC(=O)CCCCCCCC(=O)O)CC1=CC[C@@H]1[C@@H]2CC[C@]2(C)C(=O)CC[C@@H]12 | 226 | 38.2 | – | –
C[C@]12CC[C@H](OC(=O)CCCCCC(=O)O)CC1=CC[C@@H]1[C@@H]2CC[C@]2(C)C(=O)CC[C@@H]12 | 187 | 82.4 | – | –
C[C@@]12CCC[C@H]1[C@@H]1CC=C3C[C@@H](OC(=O)CCC(=O)O)CC[C@]3(C)[C@H]1CC2 | – | 7.4 | 452 | –
C[C@@]12CCC[C@H]1[C@@H]1CC=C3C[C@@H](OC(=O)CCCC(=O)O)CC[C@]3(C)[C@H]1CC2 | – | 5.2 | 348 | –
C[C@@]12CCC[C@H]1[C@@H]1CC=C3C[C@@H](OC(=O)CCCCC(=O)O)CC[C@]3(C)[C@H]1CC2 | – | 2.8 | 191 | –
C[C@]12CC[C@H](OC(=O)CCCCCCCCC(=O)O)CC1=CC[C@@H]1[C@@H]2CC[C@]2(C)C(=O)CC[C@@H]12 | 165 | 16.1 | – | –
CC[C@H]1CC[C@H]2[C@@H]3CC=C4C[C@@H](OC(=O)CCCCC(=O)O)CC[C@]4(C)[C@H]3CC[C@]12C | – | 17.2 | 60 | –
CC[C@H]1CC[C@H]2[C@@H]3CC=C4C[C@@H](OC(=O)CC(=O)O)CC[C@]4(C)[C@H]3CC[C@]12C | – | 10.7 | 71 | –
CC(=O)[C@H]1CC[C@H]2[C@@H]3CC=C4C[C@@H](OC(=O)CCCCCC(=O)O)CC[C@]4(C)[C@H]3CC[C@]12C | 191 | 18 | – | Activity [4]: 458%
C[C@]12CC[C@H](OC(=O)CCCCCCC(=O)O)CC1=CC[C@@H]1[C@@H]2CC[C@]2(C)C(=O)CC[C@@H]12 | 189 | 49.1 | – | –
CC(=O)[C@H]1CC[C@H]2[C@@H]3CC=C4C[C@@H](OC(=O)CCC(=O)O)CC[C@]4(C)[C@H]3CC[C@]12C [PREGNENOLONE SUCCINATE] | 177 | 27.6 | – | Activity [4]: 267%
CC[C@H]1CC[C@H]2[C@@H]3CC=C4C[C@@H](OC(=O)CCCC(=O)O)CC[C@]4(C)[C@H]3CC[C@]12C | – | 9.9 | 209 | –
CC(=O)[C@H]1CC[C@H]2[C@@H]3CC=C4C[C@@H](OS(=O)(=O)O)CC[C@]4(C)[C@H]3CC[C@]12C.c1ccncc1 | 116 | – | – | Activity [4]: 78%; Activity [5]: 107%; Activity [6]: -47%; Activity [7]: -48%
C[C@]12CC[C@H](OC(=O)CCCC(=O)O)CC1=CC[C@@H]1[C@@H]2CC[C@]2(C)C(=O)CC[C@@H]12 | – | 151 | – | Emax [8]: 154%
CC(=O)[C@H]1CC[C@H]2[C@@H]3CC=C4C[C@@H](OC(=O)C(=O)O)CC[C@]4(C)[C@H]3CC[C@]12C | 93 | 48.6 | – | –
CC(=O)[C@H]1CC[C@H]2[C@@H]3CC=C4C[C@@H](OC(=O)CCCCCCC(=O)O)CC[C@]4(C)[C@H]3CC[C@]12C | 156 | 19.3 | – | –
C[C@@]12CCC[C@H]1[C@@H]1CC=C3C[C@@H](OC(=O)CC(=O)O)CC[C@]3(C)[C@H]1CC2 | – | 4.7 | 236 | –
C[C@]12CC[C@H](OC(=O)CCCCC(=O)O)CC1=CC[C@@H]1[C@@H]2CC[C@]2(C)C(=O)CC[C@@H]12 | – | 109 | – | Emax [8]: 180%
CC[C@H]1CC[C@H]2[C@@H]3CC=C4C[C@@H](OC(=O)CCC(=O)O)CC[C@]4(C)[C@H]3CC[C@]12C | – | 9.9 | 133 | –
CC(=O)[C@H]1CC[C@H]2[C@@H]3CC=C4C[C@@H](OC(=O)CCCC(=O)O)CC[C@]4(C)[C@H]3CC[C@]12C | 183 | 19 | – | Activity [4]: 460%
C[C@@]12CCC[C@H]1[C@@H]1CC=C3C[C@@H](OC(=O)CCCCCC(=O)O)CC[C@]3(C)[C@H]1CC2 | – | 1.8 | 109 | –
CC(=O)[C@H]1CC[C@H]2[C@@H]3CC=C4C[C@@H](OC(=O)CC(=O)O)CC[C@]4(C)[C@H]3CC[C@]12C | 108 | 39.8 | – | –
CC[C@H]1CC[C@H]2[C@@H]3CC=C4C[C@@H](OC(=O)CCCCCC(=O)O)CC[C@]4(C)[C@H]3CC[C@]12C | – | 26.2 | 48 | –

From ChEMBL document CHEMBL4219253, “Positive Modulators of the N-Methyl-d-aspartate Receptor: Structure-Activity Relationship Study of Steroidal 3-Hemiesters” (J Med Chem, 2018)
